Screening results (PubChem BioAssay)
APJ antagonist = blocks the human apelin receptor APJ; P35414; CHO-K1 APJ beta-arrestin complementation, luminescence; inhibition, % at 20 µM; actives 0.32% (n = 330,000); AID 2521;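 active = inhibition above about 40% at 20 µM, limit read from the data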;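 also: cells challenged with 10 nM apelin-13 agonist together with compound; plate controls were apelin-13 plus DMSO wells for no effect and DMSO wells lacking apelin-13 for full effect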
APJ agonist = agonists of human APJ apelin receptor; P35414; CHO-K1 APJ PathHunter beta-arrestin, luminescence; 0% DMSO wells, 100% apelin; activation, % at 20 µM; actives 0.11% (n = 330,000);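 active = activation more than six SD over the plate average, tested at 20 µM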;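 also: 0% = DMSO alone and 100% = apelin-13 at 10 nM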
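Test system: CHO-K1 APJ beta-arrestin complementation cell line | Compound: Single test compound dose, 20 µM final, 1% DMSO | Incubation: Compound 90 min 25 °C, reagent 1 h | Measured by: beta-gal luminescence | Read-out basis: APJ–arrestin association signal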
EBI2 block = EBI2 (human) antagonism; EBI2 beta-arrestin recruitment, luminescence, 7a,25-OHC stimulated; actives 0.81% (n = 360,000); P32249; inhibition, % at 5 µM; in the data active = inhibition above about 38%;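 also: enzyme fragment complementation signal reports receptor beta-arrestin coupling in cells; 0% = agonist plus DMSO wells and 100% = wells without agonist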
CXCR6 inh = CXCR6 (human) receptor inhibition; inhibition, % at 20 µM; AID 602244; actives 0.36% (n = 360,000); CHO-K1 PathHunter CXCR6 beta-arrestin, luminescence; in the data active = inhibition above about 34%, passing the limit was not always enough;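 also: antagonist mode with CXCL16 agonist at 10 nM final; 0% = 10 nM CXCL16 with DMSO and 100% = unstimulated wells without agonist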
Target sequence (O00574 whole entry, looked up): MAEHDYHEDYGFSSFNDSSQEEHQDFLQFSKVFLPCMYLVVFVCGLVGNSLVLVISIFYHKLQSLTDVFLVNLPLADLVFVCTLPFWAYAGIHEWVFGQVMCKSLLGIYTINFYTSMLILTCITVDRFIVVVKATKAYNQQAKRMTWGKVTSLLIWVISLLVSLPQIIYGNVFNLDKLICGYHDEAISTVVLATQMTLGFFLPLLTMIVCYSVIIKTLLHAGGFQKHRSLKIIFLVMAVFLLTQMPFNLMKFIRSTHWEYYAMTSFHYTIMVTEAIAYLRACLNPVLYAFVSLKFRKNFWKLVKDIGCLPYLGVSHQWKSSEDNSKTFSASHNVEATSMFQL
CCR6 antagonist = antagonists of human CCR6 receptor | P51684 | CHO-K1 CCR6 PathHunter beta-arrestin, luminescence, CCL20-stimulated | inhibition, % at 20 µM | actives 0.49% (n = 340,000) | AID 493098;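 active = compounds whose inhibition of the agonist-driven luminescence signal at 20 µM reaches about 50%, limit read from the data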;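 also: cells stimulated with CCL20 at 14 nM final; plate controls were DMSO with CCL20 for no effect and DMSO without agonist for full effect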
EBI2 conf = confirmation of human EBI2 receptor antagonists; shares compounds with EBI2 block; EBI2 beta-arrestin luminescence, 7a,25-OHC antagonism; inhibition, % at 5 µM; actives 29% (n = 2,400); AID 651997;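 active = inhibition of at least 50%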
EBI2 agonist = counter-screen for EBI2 antagonists: EBI2 agonist activity; AID 652000; activation, % at 5 µM; 2,400 tested, under 10 active; shares compounds with EBI2 block; EBI2-expressing cells, agonist mode, luminescence, 60 min; 0% vehicle, 100% 7α,25-dihydroxycholesterol control;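 active = activation of at least 50%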
bGal counter = beta-galactosidase inhibition counter-screen; purified beta-galactosidase, luminescent Galacton Star, 15 min; shares compounds with EBI2 block; actives 1% (n = 2,400); inhibition, % at 5 µM;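 active = replicate-average signal at least 3 plate SD below neutral wells, shown as high inhibition, flagging enzyme-inhibiting false positives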;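 also: 0% = DMSO wells with enzyme and 100% = wells lacking enzyme; higher means stronger loss of beta-gal luminescence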
An asterisk follows results filed as active; . = no result shown. Sampled rows, rich in hits. Any-hit rate of the full collection: about 1.5%.

SMILES	APJ antagonist	APJ agonist	EBI2 block	CXCR6 inh	CCR6 antagonist	EBI2 conf	EBI2 agonist	bGal counter
CCCC(=O)n1nc(-c2ccccc2)nc1SC	0	-8	43*	-8	-8	24	1	7
CN(C1CCCCC1)S(=O)(=O)c1cn(C)c(=O)n(C)c1=O	-12	-1	-7	-1	-16	.	.	.
Cc1nc(SCc2nc3ccc(Br)cc3[nH]2)c2oc3ccccc3c2n1	-6	-1	2	12	3	.	.	.
N#Cc1ccc(C(=O)Nc2cc(S(=O)(=O)Nc3ccc(Cl)cc3)ccc2N2CCCCC2)cc1	-15	-1	52*	-5	13	33	1	3
O=C(/C=C/c1cccc(F)c1)N1CCN(c2ncccn2)CC1	1	-3	90*	-4	-12	69*	1	-1
O=C(COC(=O)c1cnccn1)c1ccc2ccccc2c1	30	-2	-4	10	31	.	.	.
O=C(CSC1=Nc2ccccc2C2CC=NN12)NCc1ccco1 (stereo unspecified)	27	-8	9	11	24	.	.	.
COc1ccc2cc(C(=O)N3CCN(c4cccc(C)c4C)CC3)[nH]c2c1	6	-1	85*	6	9	57*	-1	-15
O=S(Cc1ccc(Cl)cc1)CC(O)COc1ccc(Cl)cc1 (stereo unspecified)	-17	-1	76*	-6	-13	60*	-1	-15
CC1CCN(S(=O)(=O)c2cn(CC(=O)Nc3cccc(C#N)c3)cn2)CC1	3	-1	-6	-8	16	.	.	.
COC(C(=O)N/N=C(\C)c1ccc(C(C)(C)C)cc1)c1ccccc1 (stereo unspecified)	-14	-5	65*	5	17	24	-1	-10
COc1ccccc1Cc1c(-c2ccc(C#N)cc2)nc2c3ccccc3ccn12	.	.	43*	2	.	19	-1	7
CNC(=O)C1CCN(S(=O)(=O)c2c(C)noc2/C=C/c2cccc(OC)c2)CC1	18	-3	-9	1	4	.	.	.
CC(=O)O[C@H]1[C@@H](O)[C@H](O)[C@H](Oc2c(O)c(C)c3c4c2[C@@H](C)CC[C@@H]4[C@@H](C)C[C@H]3C=C(C)C)O[C@H]1C	-4	-1	-3	-2	-14	.	.	.
CC1CC(C)CN(S(=O)(=O)c2ccc(C(=O)N3CCN(c4ccccc4)CC3)cc2)C1 (stereo unspecified)	13	2	57*	3	-15	28	0	-10
O=C(CSc1nnc(SCc2ccccc2)s1)N/N=C/C=C\c1ccco1	10	-4	12	0	32	.	.	.
COc1ccc(CCC(=O)N2CCN(C(=O)c3ccccc3)CC2)cc1	14	1	55*	9	0	40	2	-1
COC(=O)c1ccc2c(c1C(=O)OC)CN(S(=O)(=O)C(C)(C)C)[C@@H]2CCO	.	.	-9	-11	-2	.	.	.
CC(NC(=O)/C=C/c1ccc(Br)cc1)c1ccccc1 (stereo unspecified)	-11	1	44*	-11	5	24	-1	-14
COC(=O)C[C@H]1CC[C@@H](NC(=O)Nc2cccc(OC)c2)[C@@H](CO)O1	.	.	-8	.	.	.	.	.
O=C(/C=C/c1ccc([N+](=O)[O-])cc1)N1CCN(S(=O)(=O)c2cccs2)CC1	-34	1	93*	-1	-11	63*	1	3
COc1ccc2cc(-c3[nH]ncc3CN3CCCC3c3nonc3C)ccc2c1 (stereo unspecified)	-26	0	46*	-3	-2	28	0	6
COc1ccc(-c2n[nH]nc2C2=CC(=O)CC(C)(C)C2)cc1	.	.	-1	-7	.	.	.	.
COc1cc2ccccc2cc1C(=O)N/N=C/c1cccs1	.	.	-6	8	.	.	.	.
Cc1nc(SCc2nc3ccccc3[nH]2)c2oc3cc([N+](=O)[O-])ccc3c2n1	-32	3	48*	-7	11	59*	0	2
SMILES	APJ antagonist	APJ agonist	EBI2 block	CXCR6 inh	CCR6 antagonist	EBI2 conf	EBI2 agonist	bGal counter
COCCCN1C(=O)c2ccc(C(=O)Nc3ccc(OC)cc3)cc2C1=O	7	-3	58*	-3	9	49	2	1
COc1ccc(NC(=O)c2cc3ccccc3cc2OC)cc1	18	-5	65*	-2	11	36	1	5
CCSC1(SCC)N=C(N)C2(C#N)C(c3ccccc3)NC3=C(CCC3)C12C#N (stereo unspecified)	-11	-4	0	7	-15	.	.	.
Cc1cccc(C)c1N(CC(=O)Nc1cc(Cl)ccc1Oc1ccccc1)S(C)(=O)=O	16	-1	47*	5	12	12	0	8
CC1CCCN(c2ccc(C(=O)Nc3ccc4c(c3)OCO4)cc2[N+](=O)[O-])C1 (stereo unspecified)	19	-1	46*	15	32	34	1	8
O=C(Nc1cccc(OC(F)(F)F)c1)c1ccc(-c2cccnc2)c2ccoc12	.	.	38*	-2	.	29	-1	-15
CN1CCN(c2ccc(CNC(=O)C3Cc4c(-c5ccc(Cl)cc5)ccnc4O3)cc2)CC1 (stereo unspecified)	.	.	3	6	.	.	.	.
O=C(CCCc1cccs1)NCCc1c[nH]c2ccccc12	-1	1	46*	3	18	20	3	2
O=C(CCCN1C(=O)/C(=C/c2cccs2)SC1=S)NNC(=O)c1ccc(F)cc1	15	-3	63*	14	19	19	-2	-11
CO[C@H]1CN(C)C(=O)c2ccc(NC(=O)C3CCC3)cc2OC[C@H](C)N(CC2CCCCC2)C[C@@H]1C	.	.	12	.	.	.	.	.
COC(=O)c1[nH]c2cc(OC)ccc2c1NC(=O)CN1CCN(c2cccc(C)c2)C(C)C1 (stereo unspecified)	-10	-7	73*	7	10	70*	-1	-7
Cc1cc(C)c(C#N)c(SCC(O)COc2ccc(Br)cc2)n1 (stereo unspecified)	-16	1	65*	5	8	37	0	-1
CCN1C(=O)c2ccc(C(=O)Nc3ccc4c(c3)OCO4)cc2C1=O	6	-4	49*	1	9	19	1	-15
